# Published values gathered from unrelated publications.
# Compare with care: the assays were run in different laboratories.
# Target: Tyrosine-protein kinase BTK (BTK, Homo sapiens, UniProt Q06187)
Structure (SMILES),test,setting,remaining binding [%]
CCN1CCN(Cc2ccc(C(=O)Nc3ccc(C)c(Oc4ccc5c(c4)CC(=O)N5)c3)cc2C(F)(F)F)CC1,"binding, competition with immobilised ligand",1 µM,100
Nc1ncc2c(n1)-c1c([nH]c3ccc(C#CC4CC4)cc13)CCCC2,"binding, competition with immobilised ligand",1 µM,61
C[C@@H]1CCN(c2nccc(-c3cnn4ncccc34)n2)C1,binding,1 µM,90
COc1ncc2cc3ccccc3nc2c1C#N,"cell-free assay, competition with immobilised ligand",5 µM,100
Cc1cnc(Nc2ccc(C(=O)N3CCC(N4CCCC4)CC3)cc2)nc1-c1cc2ccccc2s1,"binding, competition with immobilised ligand",1 µM,54
CN(C)c1nccc(-c2cnc3ncccn23)n1,binding,1 µM,68
c1cncc(-c2cccc(Nc3nccc(NC4CCCCC4)n3)c2)c1,"binding, competition with immobilised ligand",10 µM,36
Cc1ccc(-n2nc(C(C)(C)C)cc2NC(=O)Nc2ccc(-n3c(N)c(C(N)=O)c4nc5ccc(NCCCN)cc5nc43)cc2)cc1,"cell-free assay, competition with immobilised ligand",1 µM,3.3
N#Cc1ccc(Nc2ccc3[nH]c(=O)[nH]c3c2)c(Cl)c1,"cell-free assay, competition with immobilised ligand",1 µM,100
CN(CCCC(F)(F)F)c1nccc(-c2cnn3ncccc23)n1,binding,1 µM,100
O=C(c1ccc(Nc2ncc(Cl)c(-c3ccc(Cl)s3)n2)cc1)N1CCC(N2CCCC2)CC1,"binding, competition with immobilised ligand",1 µM,64
CN(c1nccc(-c2cnn3ncccc23)n1)C1CC1,binding,1 µM,100
O=C(Nc1cccnn1)N1CCC(=Cc2cccc(Oc3ccc(C(F)(F)F)cn3)c2)CC1,"cell-free assay, competition with immobilised ligand",1 µM,100
O=C(c1ccc(Nc2nccc(-c3cc4ccccc4s3)n2)cc1)N1CCC(N2CCCC2)CC1,"binding, competition with immobilised ligand",1 µM,87
O=C(O)[C@@H]1[C@@H](Cn2nnc3ccccc3c2=O)CC[C@H]1C(=O)c1ccc(OCCC2CCOCC2)cc1,"cell-free assay, competition with immobilised ligand",1 µM,100
c1cnn2ncc(-c3ccnc(N4CCC45COC5)n3)c2c1,binding,1 µM,89
O=C(Nc1cccnn1)N1CC(C/C=C/c2cncc(Oc3ccc(C(F)(F)F)cn3)n2)C1,"cell-free assay, competition with immobilised ligand",1 µM,59
COc1cnc(Nc2cccc(S(N)(=O)=O)c2)nc1N1CCN(c2ccccc2)CC1,"binding, competition with immobilised ligand",1 µM,80
CCS(=O)(=O)c1cc2cc(C[C@](O)(CC(C)(C)c3ccc(F)cc3C(N)=O)C(F)(F)F)[nH]c2cn1,"cell-free assay, competition with immobilised ligand",1 µM,100
N[C@@H]1CCN(c2nccc(-c3cnn4ncccc34)n2)C1,binding,1 µM,100
O=C1CCc2cc(Nc3cc(OC4CCOCC4)c([N+](=O)[O-])cc3Cl)ccc2N1,"cell-free assay, competition with immobilised ligand",1 µM,100
O=C(NCC1CCOCC1)c1n[nH]cc1NC(=O)c1c(F)cccc1F,"binding, competition with immobilised ligand",1 µM,91
Cn1cc(Cl)c2c(Oc3c(F)cc(Nc4cc(Cl)nc(N)n4)cc3F)ccnc21,"cell-free assay, competition with immobilised ligand",0.1 µM,84
C[C@@H]1CN(c2ccc3ncc(-c4ccc5[nH]nc(C6CC6)c5c4)n3n2)C[C@H](C)O1,"binding, competition with immobilised ligand",50 nM,67
